In BindingDB's records for doi:10.1016/j.bmc.2014.09.055 (University of Arizona, 2014):

Biological target: Melanocortin receptor 4 (Homo sapiens, UniProt P32245)
Assay: Displacement of Eu-DTPA-NDP-a-MSH chelate from human melanocortin-4 receptor expressed in HEK293 cells after 1 hr by competitive DELFIA assay
Summary of the method: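 HEK293 cells stably carrying hMC4R (pcDNA3.1) were grown in DMEM plus 10% FBS, seeded at 12,000 cells/well and cultured 3 days. Whole cells were competed with unlabeled ligand against 10 nM (final) Eu-DTPA-NDP-α-MSH in binding medium (DMEM, 1 mM 1,10-phenanthroline, bacitracin, leupeptin, 0.3% BSA) for 1 h at 37 °C, in quadruplicate. EC50 and Hill slope came from variable-slope sigmoidal fits.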

Chain of Melanocortin receptor 4 (P32245 whole entry): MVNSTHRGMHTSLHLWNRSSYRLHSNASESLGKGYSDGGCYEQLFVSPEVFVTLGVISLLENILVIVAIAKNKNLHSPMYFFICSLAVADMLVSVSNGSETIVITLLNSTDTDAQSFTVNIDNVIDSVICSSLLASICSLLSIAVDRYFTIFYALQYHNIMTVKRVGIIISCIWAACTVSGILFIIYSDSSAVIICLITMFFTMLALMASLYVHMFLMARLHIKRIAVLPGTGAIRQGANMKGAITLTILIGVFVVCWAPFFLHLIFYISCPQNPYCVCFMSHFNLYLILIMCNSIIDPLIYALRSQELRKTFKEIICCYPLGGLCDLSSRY

EC50	Structure (SMILES)
1.6 nM	CCCC[C@H](NC(=O)CNC(=O)[C@@H]1CCCN1C(=O)CNC(=O)[C@@H]1CCCN1C(=O)CNC(=O)[C@@H]1CCCN1C(=O)CNC(=O)[C@@H]1CCCN1C(=O)CNC(=O)[C@@H]1CCCN1C(=O)CNC(=O)[C@@H]1CCCN1C(=O)CNC(=O)[C@@H]1CCCN1C(=O)CNC(=O)[C@@H]1CCCN1C(=O)CNC(=O)[C@@H]1CCCN1C(=O)CNC(=O)[C@@H]1CCCN1C(=O)CNC(=O)[C@@H]1CCCN1C(=O)CNC(=O)[C@@H]1CCCN1C(=O)[C@H](Cc1c[nH]c2ccccc12)NC(=O)[C@H](CCCNC(=N)N)NC(=O)[C@@H](Cc1ccccc1)NC(=O)[C@H](Cc1cnc[nH]1)NC(=O)[C@H](CCC(=O)O)NC(=O)[C@H](CC(C)C)NC(=O)[C@H](CO)NC(C)=O)C(=O)N[C@H]1CC(=O)NCCCC[C@@H](C(N)=O)NC(=O)[C@H](Cc2c[nH]c3ccccc23)NC(=O)[C@H](CCCNC(=N)N)NC(=O)[C@@H](Cc2ccc3ccccc3c2)NC(=O)[C@H](Cc2cnc[nH]2)NC1=O
1.7 nM	CCCC[C@H](NC(=O)COCC(=O)NCCCOCCOCCOCCCNC(=O)COCC(=O)NCCCOCCOCCOCCCNC(=O)[C@H](Cc1c[nH]c2ccccc12)NC(=O)[C@H](CCCNC(=N)N)NC(=O)[C@@H](Cc1ccccc1)NC(=O)[C@H](Cc1cnc[nH]1)NC(=O)[C@H](CCC(=O)O)NC(=O)[C@H](CC(C)C)NC(=O)[C@H](CO)NC(C)=O)C(=O)N[C@H]1CC(=O)NCCCC[C@@H](C(N)=O)NC(=O)[C@H](Cc2c[nH]c3ccccc23)NC(=O)[C@H](CCCNC(=N)N)NC(=O)[C@@H](Cc2ccc3ccccc3c2)NC(=O)[C@H](Cc2cnc[nH]2)NC1=O
